The nature of data set [1]: Stability in 50% pooled human plasma assessed as half life at 100 uM by LC-MS method. Format: ADME, cell-free. Summed up:
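Compound at 100 µM final in pooled human plasma diluted to 50% with PBS, pH 7.5. Analysed by positive-mode LC-MS on C18 with a water/acetonitrile gradient from 25 to 80% over 9 min. Fraction remaining came from peak integration, and half-life was calculated from it. Each point run 2–4 times.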

Data set [2] has as its target T1, Butyrophilin subfamily 3 member A1 (Homo sapiens, UniProt O00481). The data set is described as follows: Binding affinity to BTN3A1 in human PBMC assessed as stimulation of Vgamma9 Vdelta2 T cells at 100 nM incubated for 3 days and measured after 11 days post compound removal by flow cytometry. Summed up: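 Human PBMC exposed to compound at 100 nM for 3 days, then left to proliferate 11 days before counting Vγ9Vδ2 T cells. […] Negative control was cells with interleukin 2 and no compound. Data from 3 independent experiments.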
Target sequence in this assay (O00481 30-513 limits assumed): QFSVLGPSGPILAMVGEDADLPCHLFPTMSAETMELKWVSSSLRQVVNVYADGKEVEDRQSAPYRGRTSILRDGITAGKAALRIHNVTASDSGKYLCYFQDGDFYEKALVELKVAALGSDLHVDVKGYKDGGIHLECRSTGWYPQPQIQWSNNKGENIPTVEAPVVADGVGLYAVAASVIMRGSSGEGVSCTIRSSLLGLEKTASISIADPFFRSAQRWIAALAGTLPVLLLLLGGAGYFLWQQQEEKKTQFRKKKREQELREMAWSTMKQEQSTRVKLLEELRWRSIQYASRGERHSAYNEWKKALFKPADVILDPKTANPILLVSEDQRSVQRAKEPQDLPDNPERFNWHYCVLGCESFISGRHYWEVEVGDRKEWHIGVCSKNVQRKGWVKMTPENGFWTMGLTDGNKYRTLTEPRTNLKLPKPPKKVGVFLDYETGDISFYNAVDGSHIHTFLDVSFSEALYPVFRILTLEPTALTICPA

Data set [3] is described as follows: Stability in 50% pooled human plasma assessed as compound hydrolysis at 100 uM after 2 hrs by LC-MS method relative to control. It is filed as ADME, cell-free. Conditions: read-out: Drug degradation. The procedure, abridged:
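Compound at 100 µM final in pooled human plasma diluted to 50% with PBS, pH 7.5. Sampled at 2 h (also 24 h), then extracted into acetonitrile and debris spun down. Analysed by positive-mode LC-MS on C18 with a 25→80% acetonitrile gradient over 9 min. Fraction remaining from peak integration; 2–4 independent runs.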

The target in data set [4] is T1, Butyrophilin subfamily 3 member A1. Kind of data set: Binding affinity to BTN3A1 in human PBMC assessed as stimulation of Vgamma9 Vdelta2 T cells at 100 nM incubated for 3 days and measured after 11 days post compound removal by flow cytometry relative to (E)-dimethyl 5-hydroxy-4-methylpent-3-enylphosphonate.
Target sequence in this assay (O00481 30-513 limits assumed): as above
The target is the same in data set [5]. The data set is described as follows: Binding affinity to BTN3A1 in human PBMC assessed as stimulation of Vgamma9 Vdelta2 T cells at 100 nM incubated for 3 days and measured after 11 days post compound removal by flow cytometry relative to sodium (E)-5-hydroxy-4-methylpent-3-enylphosphonate. (In general: In flow cytometry, cells or beads pass a laser one at a time.)
Target sequence in this assay (O00481 30-513 limits assumed): as above

Data set [6] shares this target. The data set is described as follows: Binding affinity to BTN3A1 in human Vgamma9 Vdelta2 T cells mixed with human K562 cells pretreated with compound for 4 hrs assessed as INF-gamma production measured after 20 hrs by ELISA. Summed up:
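K562 target cells loaded with compound for 4 h, then washed. They were co-cultured with Vγ9Vδ2 T cells purified by negative selection, at 3:1 effector:target. After 20 h, supernatant interferon γ was measured by ELISA. EC₅₀ reported with 95% CI. Three independent experiments using ≥2 donors.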
Target sequence in this assay (O00481 whole entry): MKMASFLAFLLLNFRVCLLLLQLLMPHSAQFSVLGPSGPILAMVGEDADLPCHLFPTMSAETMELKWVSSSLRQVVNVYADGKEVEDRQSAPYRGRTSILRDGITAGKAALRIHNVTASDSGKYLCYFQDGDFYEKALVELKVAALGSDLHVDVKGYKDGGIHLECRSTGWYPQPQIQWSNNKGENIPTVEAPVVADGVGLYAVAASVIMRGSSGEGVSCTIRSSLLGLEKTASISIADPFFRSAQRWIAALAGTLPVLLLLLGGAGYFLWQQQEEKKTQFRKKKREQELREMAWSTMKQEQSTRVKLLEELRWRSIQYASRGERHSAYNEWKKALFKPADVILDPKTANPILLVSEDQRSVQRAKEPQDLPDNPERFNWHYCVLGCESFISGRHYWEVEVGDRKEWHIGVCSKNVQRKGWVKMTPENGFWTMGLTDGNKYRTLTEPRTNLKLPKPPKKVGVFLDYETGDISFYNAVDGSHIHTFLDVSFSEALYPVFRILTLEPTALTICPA
For orientation: An ELISA detects its analyte on a solid surface through an enzyme-linked reagent.

The test system of the next data set is K562. Kind of data set: Cytotoxicity in human K562 cells assessed as reduction in cell viability incubated for 72 hrs by cell-QB reagent based assay. The settings on record: K562, 72 h. Summed up: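 K562 cells seeded at 0.5 × 10⁴ per well in RPMI and exposed to a range of compound concentrations, up to 100 µM, for 72 h. Cell-QB reagent was added for the final 2 h and read by fluorescence. Viability was expressed as % of untreated cells after subtracting a media-only blank. Three independent experiments.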

The nature of data set [7]: Half life in human plasma. It is filed as ADME, cell-free. The procedure, abridged:
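Compound at 100 µM final in pooled human plasma diluted to 50% with PBS, pH 7.5. Incubated for various times, including 2 and 24 h, then extracted with acetonitrile and centrifuged. Analysed by positive-mode LC-MS on C18 with a water/acetonitrile gradient from 25 to 80% over 9 min. Fraction remaining came from peak integration, and half-life was calculated from it. Each point run 2–4 times.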

The source made the active and inactive calls.

As to `C/C(=C\CCP(=O)(OCOC(=O)C(C)(C)C)OCOC(=O)C(C)(C)C)CO`, the t1/2 in data set [1] is 8.4 h. Also, the outcome in data set [2] was Active. Further, in data set [3], the metabolised at 2 h, 100 µM is more than 95%.

What is called EC50 is the midpoint of the concentration-response curve. One may read the IC50 as the concentration at which inhibition is half-maximal. On to `COC(=O)CNP(=O)(CC/C=C(\C)CO)Oc1cccc2ccccc12` (stereo unspecified), for which the t1/2 in data set [1] is more than 24 h. The Ratio EC50 in data set [4] amounted to 12; in data set [5], 9100. Also, the EC50 in data set [6] worked out at 130 nM. Also, the IC50 in the data set on K562 was 40 µM. Also, the result in data set [2] was Active.

Consider `CCOC(=O)CNP(=O)(CC/C=C(\C)CO)Oc1ccccc1` (stereo unspecified), for which the EC50 in data set [6] was 170 nM. Moreover, the IC50 with K562 is more than 100 µM. Besides, the outcome in data set [2] was Active.

`CCOC(=O)CNP(=O)(CC/C=C(\C)CO)Oc1ccc2ccccc2c1` (stereo unspecified): the t1/2 in data set [1] is more than 24 h. Also, the Ratio EC50 in data set [4] is 10; in data set [5] it was 7500. In addition, in data set [6], the EC50 was found to be 93 nM. The outcome in data set [2] was Active.

For the compound `C/C(=C\CCP(=O)(NCC(=O)OC(C)C)Oc1ccccc1)CO` (stereo unspecified), the t1/2 in data set [1] was more than 24 h. Further, the Ratio EC50 in data set [4] was 4.9; in data set [5], 3600. Moreover, in data set [6], the EC50 was 740 nM. For the same compound, in data set [2], the outcome was Active.

For `COC(=O)CNP(=O)(CC/C=C(\C)CO)Oc1ccc2ccccc2c1` (stereo unspecified), in data set [1], the t1/2 is more than 24 h. Also, the Ratio EC50 in data set [4] turned out to be 9.3; in data set [5], 6900. Further, the EC50 in data set [6] was determined as 120 nM. For the same compound, the IC50 with K562 is more than 100 µM. In data set [2], the outcome was Active.

Consider `COC(=O)CNP(=O)(CC/C=C(\C)CO)Oc1ccccc1` (stereo unspecified), for which the t1/2 in data set [1] was more than 24 h. Besides, the Ratio EC50 in data set [4] was determined as 3.6; in data set [5] it was 2700. In data set [6], the EC50 worked out at 460 nM. Besides, the IC50 with K562 is more than 100 µM. The outcome in data set [2] was Active.

In the case of `C/C(=C\CCP(=O)(NCC(=O)OC(C)C)Oc1cccc2ccccc12)CO` (stereo unspecified), the t1/2 in data set [1] was more than 24 h. The Ratio EC50 turned out to be 16 in data set [4] and 12000 in data set [5]. For the same compound, in data set [6], the EC50 turned out to be 290 nM. Besides, in the data set on K562, the IC50 is more than 100 µM. Further, in data set [2], the result was Active.

Regarding `C/C(=C\COP(=O)(O)OP(=O)(O)O)CO`, the result in data set [2] was Active.

For the compound `CCOC(=O)CNP(=O)(CC/C=C(\C)CO)Oc1cccc2ccccc12` (stereo unspecified), the t1/2 in data set [1] is more than 24 h. The Ratio EC50 worked out at 15 in data set [4] and 11000 in data set [5]. Further, the EC50 in data set [6] is 62 nM. Further, in data set [2], the result was Active.

Turning to `C/C(=C\CCP(=O)(NCC(=O)OC(C)C)Oc1ccc2ccccc2c1)CO` (stereo unspecified), the t1/2 in data set [1] was more than 24 h. Besides, the Ratio EC50 turned out to be 6.6 in data set [4] and 4900 in data set [5]. The EC50 in data set [6] came out at 210 nM. The IC50 in the data set on K562 was more than 100 µM. Further, the result in data set [2] was Active.

Turning to `Oc1ccc2ccccc2c1` [BETANAPHTHOL], the IC50 with K562 was more than 100 µM.

As for `Oc1ccccc1` [PHENOL], the IC50 in the data set with K562 is more than 100 µM.

The term half-life denotes the time needed for the level to fall by half in the phase considered. The low end stands for rapid decline, the high end for slow decline. In data set [7], `COc1ccc2cc(C(=O)OCOP(=O)(CC/C=C(\C)CO)OC)c(=O)oc2c1` (stereo unspecified) yielded a half-life of 360 to 480 min.

Consider `Oc1cccc2ccccc12` [1-NAPHTHOL], for which the half-inhibitory concentration (IC50) in the data set on K562 is more than 100 µM.

The values are drawn from ChEMBL document CHEMBL4196196, “Phosphonamidate Prodrugs of a Butyrophilin Ligand Display Plasma Stability and Potent Vγ9 Vδ2 T Cell Stimulation” (J Med Chem, 2018).
